# Key:
# [1] = system: Mus musculus; experiment: Long-term survivors among 6 mice infected with P388 leukemia, scored on day 60 at 160 mg/kg dose on day 1, 5, 9; format: functional
# Outline: (§1)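 B6D2F1 mice in groups of 6–7 were inoculated ip on day 0 with 10^6 P388 cells. Dihydrochloride salts were dissolved in water and given iv on day 1 or on days 1, 5 and 9. Doses ranged from a low nontoxic dose to a toxic one. Long-term survivors were counted at day 60.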
# [2] = system: Mus musculus; experiment: Percent median survival time of mice intraperitoneally injected with P388 leukemia was determined from tested at 160 mg/kg at day1 dose to that of control; format: functional
# Outline: (§2)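 P388 leukemia in B6D2F1 mice (groups of 6–7), 10^6 cells inoculated ip on day 0. Dihydrochloride salts were dissolved in water and given iv on day 1 or on days 1, 5, 9. Three doses were tested, then five if active. %T/C = median survival treated/control × 100, reported at the optimal dose (no toxic death, weight loss <20%), from one or two representative experiments.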
# [3] = system: Mus musculus; experiment: Long-term survivors among 6 mice infected with P388 leukemia, scored on day 60 at 160 mg/kg dose on day 1; format: functional; outline: as §1
# [4] = system: Mus musculus; experiment: Long-term survivors among 6 mice infected with P388 leukemia, scored on day 90 at 20 mg/kg dose; format: functional
# [5] = system: L1210; experiment: Inhibition of murine L1210 leukemia cell proliferation measured by the MTT assay; format: functional, cell-based; conditions: Mus musculus
# Outline: (§3)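 Murine L1210 leukemia and B16 melanoma cells were grown in RPMI 1640 with 10% fetal calf serum, 2 mM L-glutamine, penicillin/streptomycin and 10 mM HEPES (pH 7.4). Cells were exposed to nine serial drug dilutions in triplicate for about four doubling times (L1210 48 h, B16 96 h), then read by microculture tetrazolium (MTT) assay. IC50 is the concentration halving optical density versus untreated controls, averaged over ≥2 independent experiments.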
# [6] = system: Mus musculus; experiment: Percent median survival time of mice intraperitoneally injected with P388 leukemia was determined from tested at 160 mg/kg at day1,5,9 dose to that of control; format: functional; conditions: route intraperitoneal; outline: as §2
# [7] = system: B16; experiment: Inhibition of murine B16 melanoma cell proliferation measured by the MTT assay; format: functional, cell-based; conditions: Mus musculus; outline: as §3
# [8] = system: Mus musculus; experiment: Percent median survival time of mice injected with B16 melanoma, at a intraperitoneal compound dose of 20 mg/kg
# [9] = system: Mus musculus; experiment: Long-term survivors among 12 mice infected with B16 melanoma, scored on day 90 at 10 mg/kg dose on days 1-9
# [10] = system: Mus musculus; experiment: Percent median survival time of mice injected with P388 leukemia, at a intravenous compound dose of 80-160 mg/kg
# [11] = system: Mus musculus; experiment: Percent median survival time of mice injected with P388 leukemia, at a subcutaneous compound dose of 240-320 mg/kg; format: functional
# [12] = system: Mus musculus; experiment: Percent median survival time of mice injected with B16 melanoma, at a intraperitoneal compound dose of 10 mg/kg
# [13] = system: Mus musculus; experiment: Long-term survivors among 12 mice infected with P388 leukemia, scored on day 60 at 240-320 mg/kg dose on day 1; format: functional; outline: as §1
# [14] = system: Mus musculus; experiment: Percent median survival time of mice injected with P388 leukemia, at dose of 40 mg/kg on day 1; format: functional; outline: as §2
# [15] = system: Mus musculus; experiment: Long-term survivors among 21 mice infected with B16 melanoma, scored on day 90 at 5 mg/kg dose
# [16] = system: Mus musculus; experiment: Percent median survival time of mice injected with B16 melanoma, at a intraperitoneal compound dose of 5 mg/kg
# [17] = system: Mus musculus; experiment: Percent median survival time of mice injected with P388 leukemia, at dose of 20 mg/kg on day 1, 5, 9; format: functional; outline: as §2
# [18] = system: Mus musculus; experiment: Long-term survivors among 12 mice infected with P388 leukemia, scored on day 60 at 20 mg/kg dose on day 1, 5, 9; format: functional; outline: as §1
# [19] = system: Mus musculus; experiment: Long-term survivors among 12 mice infected with P388 leukemia, scored on day 60 at 40 mg/kg dose on day 1; format: functional; outline: as §1
# [20] = system: Mus musculus; experiment: Percent median survival time of mice injected with B16 melanoma, at a intraperitoneal compound dose of 20-40 mg/kg
# [21] = organism: Mus musculus; experiment: Long-term survivors among 14 mice infected with B16 melanoma, scored on day 90 at optimal dose on days 1-9
# [22] = system: Mus musculus; experiment: Percent median survival time of mice injected with P388 leukemia, at a intravenous compound dose of 320 mg/kg
# [23] = system: Mus musculus; experiment: Long-term survivors among 14 mice infected with P388 leukemia, scored on day 60 at 320 mg/kg dose on day 1; format: functional; outline: as §1
# [24] = system: Mus musculus; experiment: Percent median survival time of mice injected with P388 leukemia, at a subcutaneous compound dose of 160 mg/kg; format: functional
# [25] = system: Mus musculus; experiment: Long-term survivors among 7 mice infected with B16 melanoma, scored on day 90 at 40 mg/kg dose on day 1; format: functional
# [26] = system: Mus musculus; experiment: Long-term survivors among 7 mice infected with P388 leukemia, scored on day 60 at 40 mg/kg dose on day 1; format: functional
# Outline: (§4)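 B6D2F1 mice in groups of 6–7 received 10^6 P388 cells ip on day 0. Dihydrochloride salts dissolved in water were injected iv on day 1 or on days 1, 5 and 9, at three doses and then five. Read-outs were % T/C (median survival treated/control × 100) and long-term survivors on day 60, both at the optimal dose (no toxic death, weight loss <20%).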
# [27] = system: Mus musculus; experiment: Percent median survival time of mice injected with P388 leukemia, at a intravenous compound dose of 40 mg/kg
# [28] = system: Mus musculus; experiment: Percent median survival time of mice injected with B16 melanoma, at a intraperitoneal compound dose of 1.25 mg/kg
# [29] = system: Mus musculus; experiment: Percent median survival time of mice injected with P388 leukemia, at a subcutaneous compound dose of 20 mg/kg; format: functional
# [30] = system: Mus musculus; experiment: Long-term survivors among 7 mice infected with B16 melanoma, scored on day 90 at 240 mg/kg dose on day 1; format: functional
# [31] = system: Mus musculus; experiment: Long-term survivors among 7 mice infected with P388 leukemia, scored on day 60 at 240 mg/kg dose on day 1; format: functional; outline: as §4
# [32] = system: Mus musculus; experiment: Percent median survival time of mice injected with P388 leukemia, at a subcutaneous compound dose of 240 mg/kg; format: functional
# [33] = system: Mus musculus; experiment: Percent median survival time of mice injected with B16 melanoma, at a intraperitoneal compound dose of 80 mg/kg
# [34] = system: Mus musculus; experiment: Long-term survivors among 6 mice infected with P388 leukemia, scored on day 60 at 160 mg/kg dose; format: functional; outline: as §1
# [35] = system: Mus musculus; experiment: Long-term survivors among 6 mice infected with P388 leukemia, scored on day 60 at 240 mg/kg dose; format: functional; outline: as §1
# [36] = system: Mus musculus; experiment: Percent median survival time of mice intraperitoneally injected with P388 leukemia was determined from tested at 240 mg/kg at day1 dose to that of control; format: functional; conditions: route intraperitoneal; outline: as §2
structure (smiles),measurement,setting,value
Cc1c2ccnc(C(=O)NCCN(C)C)c2cc2c3cc(OCCCCC(=O)O)ccc3n(C)c12,LTS,[1],0
same,T/C,[2],107%
same,LTS,[3],0
same,LTS,[4],0
same,IC50,[5],4230 nM
same,T/C,[6],108%
same,IC50,[7],3470 nM
same,T/C,[8],146%
Cc1c2ccnc(C(=O)NCCN(C)C)c2cc2c3cc(OC(=O)CCCCC(=O)O)ccc3n(C)c12,LTS,[9],4
same,T/C,[10],>607%
same,IC50,[5],20.8 nM
same,T/C,[11],>607%
same,T/C,[12],>352%
same,IC50,[7],5 nM
same,LTS,[13],16
Cc1c2c(C(=O)NCCN(C)C)nccc2c(C)c2c1c1cc(OC(=O)CCCC(=O)O)ccc1n2C,T/C,[14],>640%
same,LTS,[15],0
same,T/C,[16],202%
same,IC50,[5],34 nM
same,T/C,[17],>640%
same,IC50,[7],1.4 nM
same,LTS,[18],11
same,LTS,[19],11
Cc1c2ccnc(C(=O)NCCN(C)C)c2cc2c3cc(OC(=O)CC(C)(C)CC(=O)O)ccc3n(C)c12,T/C,[20],>466%
same,IC50,[5],2.7 nM
same,LTS,[21],5
same,IC50,[7],3.7 nM
same,T/C,[22],>600%
same,LTS,[23],4
same,T/C,[24],404%
Cc1c(OC(=O)CCCCC(=O)O)ccc2c1c1cc3c(C(=O)NCCN(C)C)nccc3c(C)c1n2C,LTS,[25],0
same,IC50,[5],24.7 nM
same,LTS,[26],0
same,T/C,[27],300%
same,T/C,[28],127%
same,T/C,[29],>600%
same,IC50,[7],6.4 nM
Cc1c2ccnc(C(=O)NCCN(C)C)c2cc2c3cc(OC(=O)NCCCC(=O)O)ccc3n(C)c12,IC50,[5],522 nM
same,LTS,[30],0
same,IC50,[7],45.7 nM
same,LTS,[31],0
same,T/C,[32],111%
same,T/C,[33],139%
same,T/C,[24],109%
Cc1c2ccnc(C(=O)NCCN(C)C)c2cc2c3cc(OCC(O)CO)ccc3n(C)c12 (stereo unspecified),LTS,[34],0
same,LTS,[35],0
same,IC50,[5],500 nM
same,T/C,[6],114%
same,T/C,[36],127%
same,IC50,[7],954 nM
same,T/C,[8],129%

# — ChEMBL document CHEMBL1132144, “Synthesis of 9-O-substituted derivatives of 9-hydroxy-5, 6-dimethyl-6H-pyrido[4,3-b]carbazole-1-carboxylic acid (2-(dimethylamino)ethyl)amide and their 10- and 11-methyl analogues with improved antitumor activity” (J Med Chem, 1999)
